Laboratory results from ChEMBL document CHEMBL3112586, “Synthesis of neolignans as microtubule stabilisers” (Bioorg Med Chem, 2014).
pIC50: −log10 of the molar value. Active and inactive are the calls of the source. No cut-off for these calls is given here.

Legend:
MCF7 [1] = assay: Cytotoxicity against human MCF7 cells after 24 hrs by MTT assay; format: functional, cell-based; conditions: MCF7, 24 h
Method in brief: (§1)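 Cells in DMEM, 10% FBS, 37 °C, 5% CO2, plated and incubated 24 h; compounds diluted in phenol-red-free DMEM with 0.5% FBS, vehicle control; after exposure, MTT (5 mg/mL stock) added 3 h, formazan dissolved in DMSO, absorbance 570 nm; IC50 derived; podophyllotoxin and tamoxifen positive controls.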

MDA-MB-231 [2] = assay: Cytotoxicity against human MDA-MB-231 cells after 24 hrs by MTT assay; format: functional, cell-based; conditions: MDA-MB-231, 24 h; method in brief: as §1
HEK293 = assay: Cytotoxicity against human HEK293 cells after 24 hrs by MTT assay; format: cell-based; conditions: HEK293, 24 h; method in brief: as §1
MCF7 [3] = assay: Induction of microtubule polymerization in human MCF7 cells assessed as actin-tubulin cytoskeleton stabilization at 10 uM by confocal microscopy; format: cell-based
Method in brief: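 MCF-7 cells treated, immunostained for actin and tubulin, and examined by confocal microscopy; paclitaxel-treated cells as positive control.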

Tubulin (Homo sapiens) [4] = biological target: T1, Tubulin (Homo sapiens) (UniProt P68371+Q9H4B7+P0DPH7+P68366+Q13509+Q71U36+P04350+Q3ZCM7+P07437+P68363+Q9BQE3+Q6PEY2+Q13885+Q9BVA1+Q9BUF5); assay: Induction of tubulin polymerization (unknown origin) at 10 to 40 uM measured every min for 1 hr in presence of PDT; format: protein-complex assay
Method in brief: (§2)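 Tubulin 3 mg/mL in 80 mM PIPES pH 6.9, 2 mM MgCl2, 0.5 mM EGTA, 1 mM GTP, 15% glycerol at 37 °C with test compounds at varied concentrations; turbidity at 340 nm read every min for 1 h; podophyllotoxin inhibitor and paclitaxel stabiliser references, DMSO negative control.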

Tubulin (Homo sapiens) [5] = biological target: T1, Tubulin (Homo sapiens); assay: Induction of tubulin polymerization (unknown origin) at 10 to 40 uM measured every min for 1 hr; format: protein-complex assay; method in brief: as §2
MDA-MB-231 [6] = assay: Cytotoxicity against human MDA-MB-231 cells after 48 to 72 hrs by MTT assay; format: functional, cell-based; method in brief: as §1
MCF7 [7] = assay: Cytotoxicity against human MCF7 cells after 48 to 72 hrs by MTT assay; format: functional, cell-based; method in brief: as §1
MDA-MB-231 [8] = assay: Cytotoxicity against human MDA-MB-231 cells after 72 hrs by MTT assay; format: functional, cell-based; conditions: MDA-MB-231, 72 h; method in brief: as §1
MDA-MB-231 [9] = assay: Cytotoxicity against human MDA-MB-231 cells after 48 hrs by MTT assay; format: functional, cell-based; conditions: MDA-MB-231, 48 h; method in brief: as §1
MCF7 [10] = assay: Cytotoxicity against human MCF7 cells after 72 hrs by MTT assay; format: functional, cell-based; conditions: MCF7, 72 h; method in brief: as §1
MCF7 [11] = assay: Cytotoxicity against human MCF7 cells after 48 hrs by MTT assay; format: functional, cell-based; conditions: MCF7, 48 h; method in brief: as §1
Homo sapiens = organism: Homo sapiens; assay: Induction of microtubule stabilization (unknown origin) at 4 to 20 uM

Row | SMILES | pIC50 (MCF7 [1]) | pIC50 (MDA-MB-231 [2]) | other results
1 | CCOC(=O)/C=C/c1cc(OC)c(O)c(OC)c1/C(=C/c1cc(OC)c(O)c(OC)c1)C(=O)OCC | 4.13 | 4.04 | –
2 | COc1ccc(/C=C(\CO)c2cc(/C=C/CO)cc(OC)c2OC)cc1OC | < 4.00 | < 4.00 | –
3 | COc1ccc(/C=C(\COC(C)=O)c2cc(/C=C/COC(C)=O)cc(OC)c2OC)cc1OC | < 4.00 | < 4.00 | –
4 | CCOC(=O)/C=C/c1ccc(OC)c(/C(=C/c2ccc(OC)cc2)C(=O)OCC)c1 | < 4.00 | < 4.00 | –
5 | CC/C(=C(\c1ccccc1)c1ccc(OCCN(C)C)cc1)c1ccccc1 [TAMOXIFEN] | – | – | pIC50 (HEK293): 4.59
6 | CC(=O)O[C@H]1C(=O)[C@@]2(C)[C@H]([C@H](OC(=O)c3ccccc3)[C@]3(O)C[C@H](OC(=O)[C@H](O)[C@@H](NC(=O)c4ccccc4)c4ccccc4)C(C)=C1C3(C)C)[C@]1(OC(C)=O)CO[C@@H]1C[C@@H]2O | – | – | Activity (MCF7 [3]): Active; Activity (Tubulin (Homo sapiens) [4]): inactive; Activity (Tubulin (Homo sapiens) [5]): Active
7 | CCOC(=O)C(=C\c1cc(OC)c(O)c(OC)c1)/C(=C/c1cc(OC)c(O)c(OC)c1)C(=O)OCC | < 4.00 | 4.09 | –
8 | COc1cc(/C=C(\C(N)=O)c2cc(/C=C/C(N)=O)cc(OC)c2O)ccc1O | 4.00 | 4.10 | –
9 | CCOC(=O)/C=C/c1ccc(O)c(/C(=C/c2ccc(OC(C)=O)cc2)C(=O)OCC)c1 | 4.18 | 4.80 | Activity (Tubulin (Homo sapiens) [4]): inactive; Activity (Tubulin (Homo sapiens) [5]): Active; Activity (MDA-MB-231 [6]): Active; Activity (MCF7 [7]): Active; pIC50 (HEK293): 4.70; pIC50 (MDA-MB-231 [8]): 6.68; pIC50 (MDA-MB-231 [9]): 5.49; pIC50 (MCF7 [10]): 6.09; pIC50 (MCF7 [11]): 5.02; Activity (Homo sapiens): Active
10 | CCOC(=O)/C=C/c1cc(OC)c(O)c(/C(=C/c2ccc(O)c(OC)c2)C(=O)OCC)c1 | < 4.00 | < 4.00 | –
11 | COc1cc([C@@H]2c3cc4c(cc3[C@H](O)[C@H]3COC(=O)[C@H]23)OCO4)cc(OC)c1OC [PODOFILOX] | 4.19 | 4.45 | pIC50 (HEK293): 4.30
12 | CCOC(=O)/C=C/c1cc(OC)c(O)c(/C(=C/c2ccc(OC(C)=O)c(OC)c2)C(=O)OCC)c1 | < 4.00 | < 4.00 | –
13 | COc1ccc(/C=C(\C(N)=O)c2cc(/C=C/C(N)=O)cc(OC)c2OC)cc1OC | 4.00 | 4.49 | –
14 | COc1ccc(/C=C(\C(=O)O)c2cc(/C=C/C(=O)O)cc(OC)c2OC)cc1OC | – | 4.07 | –
15 | CCOC(=O)C(=C\c1cc(OC)c(OC)c(OC)c1)/C(=C/c1cc(OC)c(OC)c(OC)c1)C(=O)OCC | 4.00 | < 4.00 | –
16 | CCOC(=O)C(=C\c1cc(OC)c(OC(C)=O)c(OC)c1)/C(=C/c1cc(OC)c(OC(C)=O)c(OC)c1)C(=O)OCC | < 4.00 | < 4.00 | –
17 | CCOC(=O)/C=C/c1cc(OC)c(OC)c(/C(=C/c2ccc(OC)c(OC)c2)C(=O)OCC)c1 | < 4.00 | < 4.00 | –
